# Data from ChEMBL document CHEMBL4732095, “Novel naphthylamide derivatives as dual-target antifungal inhibitors: Design, synthesis and biological evaluation” (Eur J Med Chem, 2021).
# The source made the active and inactive calls. The calls are words filed in the database; no cut-off is given here.
# What was measured:
# Aspergillus fumigatus = assay: Antifungal activity against Aspergillus fumigatus KM8001 assessed as inhibition of microbial growth by NCCLS protocol based method; assay type: functional
# In short: (§1)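 Broth MIC50 determined following NCCLS guidelines in Sabouraud medium, with fungal suspension in 24-well format. Compound tested at 0.0625, 0.125, 0.5, 1, 2, 4, 8 and 16 μg/mL. Plates cultured statically at 35 °C. MIC50 is the lowest concentration giving 50% growth inhibition. Naftifine and fluconazole served as positive controls.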
# Nakaseomyces glabratus = assay: Antifungal activity against Candida glabrata ATCC 0001 assessed as inhibition of microbial growth by NCCLS protocol based method; assay type: functional; in short: as §1
# Candida albicans [1] = assay: Antifungal activity against Candida albicans ATCC 10231 assessed as inhibition of microbial growth by NCCLS protocol based method; assay type: functional; in short: as §1
# Pichia kudriavzevii = assay: Antifungal activity against Candida krusei ATCC 6258 assessed as inhibition of microbial growth by NCCLS protocol based method; assay type: functional; in short: as §1
# Candida tropicalis = assay: Antifungal activity against Candida tropicalis ATCC 1369 assessed as inhibition of microbial growth by NCCLS protocol based method; assay type: functional; in short: as §1
# [2] = target: T1, Lanosterol 14-alpha demethylase (Candida albicans (strain SC5314 / ATCC MYA-2876) (Yeast), UniProt P10613); assay: Inhibition of CYP51 in Candida albicans ATCC SC5314 assessed as lanosterol level at 0.125 ug/ml incubated for 48 hrs by LC/MS analysis; set-up: scale not given: the % may be the effect or the level left; conditions: candida albicans sc5314, 48 h, at 0.125 µg/mL
# In short: (§2)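 C. albicans ATCC SC5314 cells exposed to drug at 0.125, 0.5 or 4 μg/mL for 48 h, alongside an untreated control. Sterols were extracted and analysed by LC-MS. Ergosterol, squalene, lanosterol, eburicol and unknown sterols are each given as % of total sterols, calculated from the peak area ratio of each component.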
# [3] = target: T1, Lanosterol 14-alpha demethylase; assay: Inhibition of CYP51 in Candida albicans ATCC SC5314 assessed as unknown sterol level at 0.125 ug/ml incubated for 48 hrs by LC/MS analysis; set-up: scale not given: the % may be the effect or the level left; conditions: candida albicans sc5314, 48 h, at 0.125 µg/mL; in short: as §2
# Candida albicans [4] = assay: Antifungal activity against fluconazole-resistant Candida albicans 901 assessed as inhibition of microbial growth by NCCLS protocol based method; assay type: functional
# Candida albicans [5] = assay: Antifungal activity against Candida albicans ATCC SC5314 assessed as induction of cell fracture at 10 nM/mL by polarizing microscopy; assay type: functional, organism-based; conditions: dose 10.0 nmol/ml
# In short: (§3)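 C. albicans ATCC SC5314 observed by polarizing microscopy over treatment time. Untreated, fluconazole- and naftifine-treated control groups were included. Cell density, dividing cells and cell fracture were assessed, with cell counts taken per field.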
# [6] = target: T1, Lanosterol 14-alpha demethylase; assay: Inhibition of CYP51 in Candida albicans ATCC SC5314 assessed as squalene level at 4 ug/ml incubated for 48 hrs by LC/MS analysis; set-up: scale not given: the % may be the effect or the level left; conditions: candida albicans sc5314, 48 h, at 4 µg/mL
# In short: (§4)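 C. albicans SC5314 cells exposed to compound (0.125, 0.5 or 4 μg/mL) for 48 h alongside untreated and naftifine/fluconazole-treated groups; sterol fraction analysed by LC-MS; each component expressed as percent of total sterols from peak area ratios.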
# [7] = target: T1, Lanosterol 14-alpha demethylase; assay: Inhibition of CYP51 in Candida albicans ATCC SC5314 assessed as ergosterol level at 0.5 ug/ml incubated for 48 hrs by LC/MS analysis (reference value: 95.1 %); set-up: scale not given: the % may be the effect or the level left; conditions: candida albicans sc5314, 48 h, at 0.5 µg/mL; in short: as §4
# [8] = target: T1, Lanosterol 14-alpha demethylase; assay: Inhibition of CYP51 in Candida albicans ATCC SC5314 assessed as lanosterol level at 0.5 ug/ml incubated for 48 hrs by LC/MS analysis; set-up: scale not given: the % may be the effect or the level left; conditions: candida albicans sc5314, 48 h, at 0.5 µg/mL; in short: as §4
# Candida albicans [9] = assay: Antifungal activity against fluconazole-resistant Candida albicans CaR assessed as inhibition of microbial growth by NCCLS protocol based method; assay type: functional
# [10] = target: T1, Lanosterol 14-alpha demethylase; assay: Inhibition of CYP51 in Candida albicans ATCC SC5314 assessed as ergosterol level at 0.125 ug/ml incubated for 48 hrs by LC/MS analysis (reference value: 95.1 %); set-up: scale not given: the % may be the effect or the level left; conditions: candida albicans sc5314, 48 h, at 0.125 µg/mL; in short: as §2
# [11] = target: T1, Lanosterol 14-alpha demethylase; assay: Inhibition of CYP51 in Candida albicans ATCC SC5314 assessed as unknown sterol level at 0.5 ug/ml incubated for 48 hrs by LC/MS analysis; set-up: scale not given: the % may be the effect or the level left; conditions: candida albicans sc5314, 48 h, at 0.5 µg/mL; in short: as §4
# [12] = target: T1, Lanosterol 14-alpha demethylase; assay: Inhibition of CYP51 in Candida albicans ATCC SC5314 assessed as eburicol level at 0.125 ug/ml incubated for 48 hrs by LC/MS analysis (reference value: 1.4 %); set-up: scale not given: the % may be the effect or the level left; conditions: candida albicans sc5314, 48 h, at 0.125 µg/mL; in short: as §2
# Candida albicans [13] = assay: Antifungal activity against fluconazole-resistant Candida albicans 904 assessed as inhibition of microbial growth by NCCLS protocol based method; assay type: functional
# [14] = target: T1, Lanosterol 14-alpha demethylase; assay: Inhibition of CYP51 in Candida albicans ATCC SC5314 assessed as eburicol level at 4 ug/ml incubated for 48 hrs by LC/MS analysis (reference value: 1.4 %); set-up: scale not given: the % may be the effect or the level left; conditions: candida albicans sc5314, 48 h, at 4 µg/mL; in short: as §4
# [15] = target: T1, Lanosterol 14-alpha demethylase; assay: Inhibition of CYP51 in Candida albicans ATCC SC5314 assessed as unknown sterol level at 4 ug/ml incubated for 48 hrs by LC/MS analysis; set-up: scale not given: the % may be the effect or the level left; conditions: candida albicans sc5314, 48 h, at 4 µg/mL; in short: as §4
# Candida albicans [16] = assay: Antifungal activity against Candida albicans ATCC SC5314 assessed as reduction in cell division at 10 nM/mL by polarizing microscopy; assay type: functional, organism-based; conditions: dose 10.0 nmol/ml; in short: as §3
# [17] = target: T1, Lanosterol 14-alpha demethylase; assay: Inhibition of CYP51 in Candida albicans ATCC SC5314 assessed as lanosterol level at 4 ug/ml incubated for 48 hrs by LC/MS analysis; set-up: scale not given: the % may be the effect or the level left; conditions: candida albicans sc5314, 48 h, at 4 µg/mL; in short: as §4
# Candida albicans [18] = assay: Antifungal activity against fluconazole-resistant Candida albicans 17# assessed as inhibition of microbial growth by NCCLS protocol based method; assay type: functional
# [19] = target: T1, Lanosterol 14-alpha demethylase; assay: Inhibition of CYP51 in Candida albicans ATCC SC5314 assessed as eburicol level at 0.5 ug/ml incubated for 48 hrs by LC/MS analysis (reference value: 1.4 %); set-up: scale not given: the % may be the effect or the level left; conditions: candida albicans sc5314, 48 h, at 0.5 µg/mL; in short: as §4
# [20] = target: T1, Lanosterol 14-alpha demethylase; assay: Inhibition of CYP51 in Candida albicans ATCC SC5314 assessed as ergosterol level at 4 ug/ml incubated for 48 hrs by LC/MS analysis (reference value: 95.1 %); set-up: scale not given: the % may be the effect or the level left; conditions: candida albicans sc5314, 48 h, at 4 µg/mL; in short: as §4
# [21] = target: T1, Lanosterol 14-alpha demethylase; assay: Inhibition of Candida albicans ATCC SC5314 CYP51 incubated for 30 mins by HPLC method
# Candida albicans [22] = assay: Antifungal activity against fluconazole-resistant Candida albicans 632 assessed as inhibition of microbial growth by NCCLS protocol based method; assay type: functional
# Candida albicans [23] = assay: Antifungal activity against Candida albicans ATCC SC5314 assessed as decrease in fungal cell density at 10 nM/mL by polarizing microscopy; assay type: functional, organism-based; conditions: dose 10.0 nmol/ml; in short: as §3
# T1 sequence (P10613 whole entry): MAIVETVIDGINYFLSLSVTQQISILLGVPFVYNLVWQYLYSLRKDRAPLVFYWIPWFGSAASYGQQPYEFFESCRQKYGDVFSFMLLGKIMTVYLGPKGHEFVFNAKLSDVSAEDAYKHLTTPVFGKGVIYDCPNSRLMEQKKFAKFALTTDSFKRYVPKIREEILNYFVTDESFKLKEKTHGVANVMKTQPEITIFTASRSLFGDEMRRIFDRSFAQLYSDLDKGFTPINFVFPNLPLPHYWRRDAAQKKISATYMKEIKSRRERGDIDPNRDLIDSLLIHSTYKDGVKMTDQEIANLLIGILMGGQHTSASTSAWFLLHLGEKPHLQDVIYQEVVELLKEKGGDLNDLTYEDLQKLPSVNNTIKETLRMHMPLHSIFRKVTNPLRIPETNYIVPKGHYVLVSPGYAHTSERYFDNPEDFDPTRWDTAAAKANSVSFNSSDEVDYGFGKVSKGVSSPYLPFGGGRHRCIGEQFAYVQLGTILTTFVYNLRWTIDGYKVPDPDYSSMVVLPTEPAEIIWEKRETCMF
smiles,measurement,setting,value
O=C(NC(Cn1ccnc1)C(=O)NC1CCCCC1)c1cccc2ccccc12 (configuration not stated),MIC50,Aspergillus fumigatus,> 16 µg/mL
same,MIC50,Nakaseomyces glabratus,0.25 µg/mL
same,MIC50,Candida albicans [1],0.5 µg/mL
same,MIC50,Pichia kudriavzevii,0.5 µg/mL
same,MIC50,Candida tropicalis,1 µg/mL
CN(CC(=O)NCc1ccncc1)C(=O)c1ccc2ccccc2c1,MIC50,Aspergillus fumigatus,8 µg/mL
same,MIC50,Nakaseomyces glabratus,2 µg/mL
same,MIC50,Candida albicans [1],0.25 µg/mL
same,MIC50,Pichia kudriavzevii,0.5 µg/mL
same,MIC50,Candida tropicalis,1 µg/mL
OC(Cn1cncn1)(Cn1cncn1)c1ccc(F)cc1F [FLUCONAZOLE],Activity,[2],5.1%
same,Activity,[3],3.6%
same,MIC50,Candida albicans [4],> 16 µg/mL
same,Activity,Candida albicans [5],Active
same,Activity,[6],1.3%
same,Activity,[7],43.9%
same,MIC50,Aspergillus fumigatus,> 16 µg/mL
same,MIC50,Nakaseomyces glabratus,0.25 µg/mL
same,Activity,[8],8.9%
same,MIC50,Candida albicans [1],0.25 µg/mL
same,MIC50,Candida albicans [9],> 16 µg/mL
same,Activity,[10],78.5%
same,MIC50,Pichia kudriavzevii,1 µg/mL
same,Activity,[11],4.7%
same,Activity,[12],12.8%
same,MIC50,Candida albicans [13],8 µg/mL
same,Activity,[14],64.5%
same,Activity,[15],5.2%
same,Activity,Candida albicans [16],Active
same,Activity,[17],16.3%
same,MIC50,Candida albicans [18],8 µg/mL
same,Activity,[19],42.5%
same,Activity,[20],12.7%
same,IC50,[21],116 nM
same,MIC50,Candida tropicalis,0.25 µg/mL
same,MIC50,Candida albicans [22],8 µg/mL
same,Activity,Candida albicans [23],Active
O=C(NC(Cn1ccnc1)C(=O)NC1CCCCC1)c1ccc2ccccc2c1 (configuration not stated),MIC50,Aspergillus fumigatus,> 16 µg/mL
same,MIC50,Nakaseomyces glabratus,0.25 µg/mL
same,MIC50,Candida albicans [1],0.5 µg/mL
same,MIC50,Pichia kudriavzevii,0.5 µg/mL
same,MIC50,Candida tropicalis,0.5 µg/mL
O=C(NC(Cn1ccnc1)C(=O)NCc1ccccc1)c1ccc2ccccc2c1 (configuration not stated),MIC50,Aspergillus fumigatus,> 16 µg/mL
same,MIC50,Nakaseomyces glabratus,1 µg/mL
same,MIC50,Candida albicans [1],0.5 µg/mL
same,MIC50,Pichia kudriavzevii,1 µg/mL
same,MIC50,Candida tropicalis,0.5 µg/mL
Cc1ccc(NC(=O)C(Cn2ccnc2)NC(=O)c2cccc3ccccc23)cc1 (configuration not stated),MIC50,Aspergillus fumigatus,> 16 µg/mL
same,MIC50,Nakaseomyces glabratus,0.25 µg/mL
same,MIC50,Candida albicans [1],0.25 µg/mL
same,MIC50,Pichia kudriavzevii,0.5 µg/mL
same,MIC50,Candida tropicalis,0.5 µg/mL
